Assay outcomes: PubChem BioAssay, Sanford-Burnham Center for Chemical Genomics
SENP6 block – SENP6 protease inhibition; Recombinant SENP6 catalytic domain, aminoluciferin luminescence; inhibition, % at 10 µM; hit rate 1.8% among 330,000; AID 2599;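 active = inhibition above about 50% at the single tested dose, limit read from the data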;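 note: plate controls were DMSO wells with enzyme for no effect and DMSO wells lacking enzyme for full effect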
SENP1 inh – blocks the human SENP1 SUMO protease catalytic domain; hit rate 0.21% among 360,000; recombinant SENP1 catalytic domain, CyPet-SUMO1-YPet FRET cleavage; inhibition, % at 10 µM;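 active = inhibition at least 30% at 10 µM, raw YFP signal under a set limit, fluorescence ratio 0.5 to 1.5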;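 note: 0% = enzyme with DMSO and 100% = no enzyme wells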
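Material – human SENP1 catalytic domain · Input – SENP1 enzyme, 20 pM final · Compound dosing – single concentration of 10 µM compound, 0.5% DMSO final · Timing – enzyme reaction for 50 min at room temperature, dark · Measured by – FRET fluorescence in CFP and YFP emission channels · Control set – no-enzyme wells low, DMSO-plus-enzyme wells high control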
SENP8 block-1 – inhibitors of human SENP8 protease | Q96LD8 | recombinant SENP8, Nedd8 substrate fluorescence | inhibition, % at 20 µM | hit rate 0.64% among 360,000; in the data active = inhibition mostly above about 40%, no sharp cut-off; inactive = mostly below about 27%
Target sequence (Q96LD8 whole entry, looked up): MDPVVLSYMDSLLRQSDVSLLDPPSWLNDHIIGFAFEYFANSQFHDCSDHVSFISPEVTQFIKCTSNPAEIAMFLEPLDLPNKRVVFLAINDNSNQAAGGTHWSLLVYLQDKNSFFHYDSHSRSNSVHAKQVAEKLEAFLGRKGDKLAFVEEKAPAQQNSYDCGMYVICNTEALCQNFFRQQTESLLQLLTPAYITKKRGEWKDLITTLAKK
SENP7 block – SENP7 protease inhibition; Q9BQF6; recombinant SENP7, Z-RLRGG-aminoluciferin luminescence, 40 min; inhibition, % at 5 µM; hit rate 1.5% among 330,000;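 active = inhibition above about 50% at the single test dose, limit read from the data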;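 note: plate controls were DMSO with enzyme for no effect and no enzyme buffer wells for full effect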
SENP8 block-2 – SENP8 protease inhibition | hit rate 1.2% among 330,000 | Q96LD8 | AID 2540 | inhibition, % at 10 µM | purified SENP8, Z-RLRGG-aminoluciferin cleavage, luminescence; in the data active = inhibition above about 50%
SENP8 conf – confirmation of human SENP8 protease inhibitors | inhibition, % at 12.5 µM | shares compounds with SENP7 block | Recombinant SENP8, Z-RLRGG-aminoluciferin luminescence, 60 min | hit rate 40% among 6,200;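 active = mean inhibition across replicates above about 50%, limit read from the data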
SENP6 conf – confirmation of human SENP6 protease inhibitors | AID 488915 | inhibition, % at 12.5 µM | hit rate 58% among 6,200 | recombinant SENP6, Z-RLRGG-aminoluciferin luminescence | shares compounds with SENP7 block
SENP7 conf – human SENP7 inhibition, confirmed. shares compounds with SENP7 block. recombinant SENP7, Z-RLRGG-aminoluciferin luminescence, 40 min. inhibition, % at 12.5 µM. hit rate 69% among 6,200
Casp3 SENP sel – selectivity test for SENP inhibitors: human caspase-3 inhibition; purified caspase-3, Z-DEVD-aminoluciferin luminescence, 60 min; hit rate 60% among 6,200; inhibition, % at 12.5 µM; shares compounds with SENP7 block;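 active = mean inhibition above about 50%, limit read from the data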;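 note: plate controls were enzyme with DMSO for no effect and wells without caspase-3 for full effect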
Target sequence (P42574 28-227 limits assumed): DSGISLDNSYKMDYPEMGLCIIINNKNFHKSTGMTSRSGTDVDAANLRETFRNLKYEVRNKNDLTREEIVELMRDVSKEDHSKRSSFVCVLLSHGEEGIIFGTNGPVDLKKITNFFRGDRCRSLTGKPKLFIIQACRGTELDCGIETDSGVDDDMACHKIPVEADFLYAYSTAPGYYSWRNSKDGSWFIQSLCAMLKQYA
Luc interf – luminescence interference (SENP counter-screen) | shares compounds with SENP7 block | Pre-incubated SENP8/Z-RLRGG-aminoluciferin, luciferase luminescence interference | inhibition, % at 12.5 µM | hit rate 39% among 6,200;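 active = mean inhibition above about 50% when retested at one dose, limit read from the data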;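 note: plate controls were DMSO wells with completed reaction for no effect and substrate without enzyme for full effect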
Active calls of the source: *; x = no result given. An excerpt weighted towards active compounds, which were near 2.5% of everything screened.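 Rule for the calls, unless noted: active = mean inhibition above about 50% in the one-dose retest (limit read from the data); inactive = the rest.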

SMILES	SENP6 block	SENP1 inh	SENP8 block-1	SENP7 block	SENP8 block-2	SENP8 conf	SENP6 conf	SENP7 conf	Casp3 SENP sel	Luc interf
O=C(c1c(O)c2ccccc2oc1=O)C1CCCCC1	3	0	10	2	9	x	x	x	x	x
Cc1ccsc1C(=O)N/N=C/c1ccc2c(c1)OCO2	97*	1	-63	100*	96*	96*	100*	103*	99*	99*
O=C(Cn1nnc(-c2ccc3c(c2)OCO3)n1)Nc1ccccc1C(=O)O	89*	0	-4	60*	80*	48	87*	97*	87*	87*
O=C(c1cc(-c2ccc3c(c2)OCO3)on1)N1CCN(c2ccccc2)CC1	-1	1	2	0	7	x	x	x	x	x
CC(C)C[C@@H](CN1CCC[C@H]1CN1C(=O)C(=O)NC[C@@H]1Cc1ccccc1)N1C[C@H](Cc2ccccc2)N(CC2CCCCC2)C(=O)C1=O	x	-1	6	x	x	x	x	x	x	x
CC(=O)Nc1cccc(-c2csc(Nc3ccccn3)n2)c1	84*	3	4	92*	79*	88*	87*	98*	68*	88*
O=C(/C=C/c1ccccc1)Nc1cc(NC(=O)/C=C/c2ccccc2)cc(C(=O)O)c1	-3	2	11	5	5	x	x	x	x	x
COc1cccc(NC(=O)Nc2ccc3c(c2)nc(C)n3C)c1	91*	0	8	90*	78*	86*	85*	98*	94*	86*
Clc1cccc(-c2nnc(-c3ccno3)o2)c1	6	1	21	5	-6	x	x	x	x	x
O=C(/C=C/Nc1ccc(Cc2ccc(N/C=C/C(=O)C(F)(F)F)cc2)cc1)C(F)(F)F	10	-26	-412	0	1	x	x	x	x	x
Cc1cc(C(=O)Nc2nc3ccc(S(C)(=O)=O)cc3s2)c(C)o1	96*	-8	-31	93*	41	34	89*	101*	94*	14
CCc1nc2c(OCc3ccc(C#N)cc3)cccn2c1N(C)C(=O)c1cccs1	x	-2	7	x	x	x	x	x	x	x
O=C(NCc1cccc(Cl)c1)c1ccc(S(=O)(=O)N2CCCCC2)cc1	x	3	13	x	x	x	x	x	x	x
Cc1ccc(/C=C2\Sc3ccccc3C2=O)s1	94*	-67	-224	96*	89*	16	86*	94*	67*	65*
O=C(OCc1ccccc1)N1Cc2ccnnc2CC1c1ccccc1Br (stereo not given)	x	-5	5	x	x	x	x	x	x	x
O=C(CCN1C(=O)/C(=C/c2ccco2)SC1=S)Nc1ccc(C(=O)O)c(O)c1	-8	0	24	5	3	x	x	x	x	x
COc1cccc(CNC(C)(C)CO)c1OCc1ccc(Cl)cc1	-13	1	16	4	4	x	x	x	x	x
Nc1ccc(O)c2c(=O)cc(-c3ccccc3Cl)oc12	60*	1	16	36	53*	-6	2	17	11	8
c1ccc(-n2nnc3c(N4CCOCC4)ncnc32)cc1	81*	-3	24	75*	50*	11	14	33	34	21
Clc1ccc(OCc2nc(-c3ccccn3)no2)c(Br)c1	95*	3	6	90*	91*	82*	95*	99*	86*	75*
CSc1ccccc1NC(=O)C1=CC(c2ccc(C)cc2)=NS(=O)(=O)N1C	-12	13	2	-5	5	x	x	x	x	x
CCOc1ccc(N2CC(C(=O)NC3CCCC3)CC2=O)cc1 (stereo not given)	-11	1	0	1	0	x	x	x	x	x
CC(=O)Nc1ccc(NC(=O)Oc2ccccc2)cc1	-12	2	-49	5	-1	x	x	x	x	x
N#C/C(=C(/O)c1ccc([N+](=O)[O-])o1)c1nc2ccccc2[nH]1	66*	-36	33	42	39	-2	-1	-4	-2	-4
CSc1nsc2nc(=O)c(/C=C3\C=Nc4ccccc43)c(N)n12	86*	-102	-7	39	72*	69*	72*	92*	41	76*
SMILES	SENP6 block	SENP1 inh	SENP8 block-1	SENP7 block	SENP8 block-2	SENP8 conf	SENP6 conf	SENP7 conf	Casp3 SENP sel	Luc interf
CC(=O)c1ccc(N=Nc2ccc(N)cc2)cc1	75*	4	46*	78*	49	60*	62*	88*	62*	12
O=C1CCC(=O)c2ccc3c4c(ccc1c24)CC3	x	-7	-454	x	x	x	x	x	x	x
COC(=O)c1[nH]c2cccc(Cl)c2c1NC(=O)CN1CCN(CCO)CC1	13	1	-17	101*	1	11	10	0	-4	-3
COC(=O)c1ccc(-c2nc3cc(N)ccc3o2)cc1	85*	36	-176	73*	69*	24	27	74*	54*	6
O=C1/C(=C/c2cccs2)SC(=S)N1c1ccccc1	-7	-2	13	-3	-1	x	x	x	x	x
COc1cccc(NC(=O)/C=C/c2ccco2)c1	58*	-5	2	92*	84*	-12	88*	100*	93*	88*
O=C(OCc1nnc(-c2ccccc2)o1)c1ccc([N+](=O)[O-])s1	68*	2	31	31	71*	72*	83*	40	10	-2
Cc1ccccc1NC(=O)c1cccc(S(=O)(=O)Oc2ccc([N+](=O)[O-])cc2)c1	-8	3	6	97*	9	4	2	-1	-1	-2
CC(C)(C)OC(=O)NC(CNCc1ccccc1)Cc1ccccc1 (stereo not given)	-10	2	10	-8	-11	x	x	x	x	x
O=C(Nc1nc2c(s1)CCCC2)c1ccc(Br)s1	60*	1	-43	53*	44	9	49	86*	44	49
CC1=NN(C(N)=S)C(=O)C1N=Nc1ccccc1Cl (stereo not given)	89*	2	42*	53*	83*	43	90*	98*	82*	31
CCN(CC)c1ccc(NC(=O)COC(=O)c2cccs2)cc1	53*	1	6	56*	23	29	26	62*	47	3
Cc1occc1C(=O)N/N=C/c1cccs1	67*	3	6	83*	62*	72*	72*	91*	91*	74*
CC1CN(CC(O)COc2ccc(C#N)cc2)CCN1CC(O)COc1ccc(C#N)cc1 (stereo not given)	14	0	11	-5	7	x	x	x	x	x
CCCCNc1nc(=S)n(-c2ccccc2)c(C)c1C(C)=O	-12	1	22	3	1	x	x	x	x	x
O=C(O)c1cccc2c1-c1ccc(Cl)cc1C2=O	x	1	6	x	x	x	x	x	x	x
